Experimental data gathered from unrelated publications.
Each line is one published result; the experiments were not run side by side.
Target: Serine/threonine-protein kinase BRSK2 (BRSK2, Homo sapiens, UniProt Q8IWQ3)
Residues used in one study (Q8IWQ3 1-736): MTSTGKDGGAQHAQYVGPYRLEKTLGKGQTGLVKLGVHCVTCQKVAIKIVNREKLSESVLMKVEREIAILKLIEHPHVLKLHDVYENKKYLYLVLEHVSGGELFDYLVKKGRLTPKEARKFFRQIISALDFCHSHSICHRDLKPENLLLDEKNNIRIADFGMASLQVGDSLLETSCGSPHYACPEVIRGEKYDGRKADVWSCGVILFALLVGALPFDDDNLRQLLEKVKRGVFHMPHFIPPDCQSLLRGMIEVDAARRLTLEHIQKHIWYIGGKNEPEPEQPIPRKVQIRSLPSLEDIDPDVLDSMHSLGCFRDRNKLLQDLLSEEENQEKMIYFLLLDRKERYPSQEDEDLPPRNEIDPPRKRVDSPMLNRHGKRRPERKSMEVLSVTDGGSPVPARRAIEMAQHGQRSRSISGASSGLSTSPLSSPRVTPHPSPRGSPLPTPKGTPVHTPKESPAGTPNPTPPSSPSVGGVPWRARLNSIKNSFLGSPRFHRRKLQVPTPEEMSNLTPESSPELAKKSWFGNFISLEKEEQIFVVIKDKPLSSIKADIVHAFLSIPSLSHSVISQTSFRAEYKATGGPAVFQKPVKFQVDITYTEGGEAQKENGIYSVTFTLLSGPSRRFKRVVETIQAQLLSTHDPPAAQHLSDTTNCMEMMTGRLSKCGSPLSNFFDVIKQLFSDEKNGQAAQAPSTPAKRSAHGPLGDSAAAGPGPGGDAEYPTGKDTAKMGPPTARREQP

Structure (SMILES)	observed	action	method	tested at	quantity	result
FC(F)c1nc2ccccc2n1-c1nc(N2CCOCC2)nc(N2CCOCC2)n1	enzyme activity	inhibitor	–	10 µM	remaining activity	88%
COc1cc(Nc2cnc(C#N)c(O[C@H](C)CN(C)C)n2)ncc1-c1cnn(C)c1	enzyme activity	inhibitor	radiometric	1 µM	remaining activity	23%
O=C(Nc1cnn(-c2csc(C(=O)NC3COC3)c2)c1)Nc1ccccc1Cl	enzyme activity	inhibitor	–	5 µM	remaining activity	102%
CNC(=O)c1cc(Oc2ccc(NC(=O)Nc3ccc(Cl)c(C(F)(F)F)c3)cc2)ccn1	cell-free assay	–	–	0.5 µM	remaining signal	103%
CC(C)(C)C(=O)c1sc(NC2CCCCC2)nc1N	enzyme activity	inhibitor	–	10 µM	remaining activity	95%
CCCS(=O)(=O)Nc1ccc(F)c(C(=O)c2c[nH]c3ncc(-c4ccc(Cl)cc4)cc23)c1F	enzyme activity	inhibitor	–	1 µM	inhibition	< 10%
CC(=O)c1c(NS(C)(=O)=O)c2cc(-c3ccc(Cl)cc3)c(-c3ccc(Cl)cc3Cl)nc2n(C)c1=O	cell-free assay	–	competition with immobilised ligand	1 µM	remaining binding	90%
N#CCCc1ccc2c(c1)-c1[nH]c3ccc([N+](=O)[O-])cc3c1CC(=O)N2	cell-free assay	–	–	0.5 µM	remaining signal	42%
Cc1cc(NC(=O)c2cccc(S(F)(F)(F)(F)F)c2)cc(-n2ccn3nc(-c4cccnc4)cc23)c1	cell-free assay	–	competition with immobilised ligand	1 µM	remaining binding	100%
COc1ccc(COc2ccc(Cc3cnc(N)nc3N)cc2OC)cc1	cell-free assay	–	–	0.5 µM	remaining signal	96.8%
CN(C)C(=O)Cn1cc(-c2nc(C3(c4ccc(-c5cnc(N)nc5)cc4)CC3)no2)cn1	cell-free assay	–	competition with immobilised ligand	1 µM	remaining binding	77%
CCN(CC)CCNC(=O)c1c(C)[nH]c(/C=C2\C(=O)Nc3ccc(F)cc32)c1C	enzyme activity	inhibitor	–	10 µM	inhibition	82%
O=C(Nc1cnn(-c2csc(C(=O)NC3COC3)c2)c1)Nc1c(F)cccc1Cl	enzyme activity	inhibitor	–	5 µM	remaining activity	100%
Cc1ccc(Nc2nccc(N(C)c3ccc4c(C)n(C)nc4c3)n2)cc1S(N)(=O)=O	enzyme activity	inhibitor	–	10 µM	inhibition	-11%
FC(F)(F)Oc1cccc(-c2cnc3ccc(-c4ccncc4)nn23)c1	enzyme activity	inhibitor	radiometric	5 µM	activity vs control	99%
CC/C(=N\NC(=O)NCc1cccc(O)c1)c1ccc(O)c(C)c1O	enzyme activity	inhibitor	–	0.1 µM	inhibition	3.7%
CN(C)S(=O)(=O)c1ccc2c(c1)/C(=C/c1cc3c([nH]1)CCCC3)C(=O)N2	cell-free assay	–	–	0.5 µM	remaining signal	48.7%
CSc1cccnc1N1CCN(Cc2nc3ccccc3[nH]2)CC1	cell-free assay	–	competition with immobilised ligand	1 µM	remaining binding	100%
CC(C)(C)c1nc2c(s1)c1nc(N)ncc1c1ccc(NS(=O)(=O)c3c(F)cccc3F)c(F)c12	enzyme activity	inhibitor	radiometric	1 µM	remaining activity	88%
CN([C@@H]1CCc2c(CC(=O)O)c3ccccc3n2C1)S(=O)(=O)c1ccc(F)cc1	cell-free assay	–	competition with immobilised ligand	1 µM	remaining binding	100%
CC(C)(O)[C@H]1CC[C@H](Nc2ccc3ncc(-c4cccc(C(F)(F)F)c4)n3n2)CC1	enzyme activity	inhibitor	–	1 µM	remaining activity	94.4%
CCc1ccccc1C(=O)Nc1n[nH]c2c(C)c(F)c(C3C(C#N)=C(C)N(C)C(C)=C3C#N)cc12	cell-free assay	–	competition with immobilised ligand	1 µM	remaining binding	36%
Cn1c(=O)n(-c2ccc(C(C)(C)C#N)cc2)c2c3cc(-c4cnc5ccccc5c4)ccc3ncc21	enzyme activity	inhibitor	–	10 µM	remaining activity	89%
CS(=O)(=O)NCC[C@H](NC(=O)c1cncc2c1cnn2-c1ccc(F)cc1)c1ccnc(S(C)(=O)=O)c1	cell-free assay	–	competition with immobilised ligand	1 µM	remaining binding	77%
Nc1nc(NC2CCCCC2)sc1C(=O)c1ccccc1	enzyme activity	inhibitor	–	10 µM	remaining activity	93%
CN(C)C(=O)Cn1cc(-c2nc([C@@](C)(c3ccc(-c4cnc(N)nc4)cc3)C3CC3)no2)cn1	cell-free assay	–	competition with immobilised ligand	1 µM	remaining binding	100%
COc1cc(/C=C/C(=O)CC(=O)/C=C/c2ccc(O)c(OC)c2)ccc1O	enzyme activity	inhibitor	–	1 µM	activity vs control	88%
COc1cc(Cl)c(C(=O)N[C@@H](CN[C@H]2CC[C@@H](N)CC2)Cc2ccc(C#N)cc2)cc1-c1ccc(CN[C@H](C)c2ccc(C)cc2)o1	enzyme activity	inhibitor	–	1 µM	remaining activity	99%
